Laboratory results reported in ChEMBL document CHEMBL1145477, “Activity of T-1106 in a hamster model of yellow Fever virus infection” (Antimicrob Agents Chemother, 2007).
Calls of active or inactive are those of the source. The calls are words filed in the database; no cut-off is given here.

How the values were obtained:
Yellow fever virus [1] = assay: Antiviral activity against YFV Jimenez infected in Syrian golden hamster liver assessed as mean day to death at 100 mg/kg/day, ip bid for 8 days administered after 1 day post-infection; type: functional; details: route intraperitoneal
Yellow fever virus [2] = assay: Antiviral activity against YFV Jimenez infected in Syrian golden hamster liver treated 4 hrs before viral challenge assessed as mean day to death at 100 mg/kg/day, ip bid for 8 days; type: functional; details: route intraperitoneal
[3] = Selectivity index, ratio of CC50 for MDBK cells to […] for BVDV; type: functional
Yellow fever virus [4] = assay: Antiviral activity against YFV Jimenez infected in Syrian golden hamster assessed as survival of animal at 10 mg/kg, ip bid for 7 days; type: functional; details: route intraperitoneal
Yellow fever virus [5] = assay: Antiviral activity against YFV Jimenez infected in Syrian golden hamster liver treated 4 hrs before viral challenge assessed as serum alanine aminotransferase at 100 mg/kg/day, ip bid for 8 days; type: functional; details: route intraperitoneal
In short: (§1)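 YFV (Jimenez)-infected female hamsters were treated b.i.d. i.p. or p.o. Serum was drawn by ocular sinus at 6 dpi. ALT was read with a colorimetric kit adapted to microplates: substrate plus serum for 30 min at 37°C, then colour reagent and developer, absorbance at 505 nm. Values are IU/liter against saline controls.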

Yellow fever virus [6] = assay: Antiviral activity against YFV Jimenez infected in Syrian golden hamster assessed as serum alanine aminotransferase at 10 mg/kg, ip bid for 7 days; type: functional; details: route intraperitoneal; in short: as §1
Yellow fever virus [7] = assay: Antiviral activity against YFV Jimenez infected in Syrian golden hamster liver assessed as weight change at 100 mg/kg/day, ip bid for 8 days administered after 5 day post-infection; type: functional; details: route intraperitoneal
Syrian golden hamster [8] = assay: Toxicity in YFV infected Syrian golden hamster assessed as assessed as weight change at 100 mg/kg/day, ip bid for 7 days; type: organism-based, Mesocricetus auratus; parameters: route intraperitoneal; details: in vivo, 168 h
In short: (§2)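 Female Syrian golden hamsters (~100 g), toxicity-control groups of three, sham-infected. Drug suspended in saline or 0.4% carboxymethyl cellulose, given i.p. b.i.d. 12 h apart from −4 h through 7 days. Mortality checked daily; weight taken at 0, 3 and 6 dpi, with change taken as 3-to-6 dpi difference.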

Yellow fever virus [9] = assay: Antiviral activity against YFV Jimenez infected in Syrian golden hamster liver assessed as alanine aminotransferase at 100 mg/kg/day, ip bid for 8 days administered after 4 day post-infection; type: functional; details: route intraperitoneal; in short: as §1
Syrian golden hamster [10] = assay: Toxicity in YFV infected Syrian golden hamster assessed as assessed as weight change at 32 mg/kg/day, ip bid for 7 days; type: organism-based, Mesocricetus auratus; parameters: route intraperitoneal; details: in vivo, 168 h; in short: as §2
Yellow fever virus [11] = assay: Antiviral activity against YFV Jimenez infected in Syrian golden hamster assessed as survival of animal at 100 mg/kg, bid ip for 7 days; type: functional, organism-based; parameters: dose 100 mg/kg
Yellow fever virus [12] = assay: Antiviral activity against YFV Jimenez infected in Syrian golden hamster assessed as weight change at 100 mg/kg, ip bid for 7 days; type: functional; details: route intraperitoneal
Yellow fever virus [13] = assay: Antiviral activity against YFV Jimenez infected in Syrian golden hamster liver administered 4 hrs before viral challenge twice daily for 4 days post-infection by infectious cell culture assay; type: functional, organism-based
In short: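 Liver was collected at necropsy 4 dpi from 5 hamsters per group, after b.i.d. dosing that began 4 h before i.p. Jimenez YFV challenge. Homogenates were diluted serially from 10−1 to 10−8 onto semiconfluent Vero cells in four replicate columns. CPE was scored microscopically after 6 days, and titer was extrapolated from dilution and tissue weight.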

Yellow fever virus [14] = assay: Antiviral activity against YFV Jimenez infected in Syrian golden hamster assessed as serum alanine aminotransferase at 100 mg/kg, ip bid for 7 days; type: functional; details: route intraperitoneal; in short: as §1
Yellow fever virus [15] = assay: Antiviral activity against YFV Jimenez infected in Syrian golden hamster liver assessed as mean day to death at 100 mg/kg/day, ip bid for 8 days administered after 5 day post-infection; type: functional; details: route intraperitoneal
[16] = Toxicity in MDBK cells; type: cell-based, Bos taurus; details: cattle
Yellow fever virus [17] = assay: Antiviral activity against YFV Jimenez infected in Syrian golden hamster liver assessed as alanine aminotransferase at 100 mg/kg/day, ip bid for 8 days administered after 5 day post-infection; type: functional; details: route intraperitoneal; in short: as §1
Yellow fever virus [18] = assay: Antiviral activity against YFV Jimenez infected in Syrian golden hamster assessed as serum alanine aminotransferase at 32 mg/kg, po bid for 7 days; type: functional; in short: as §1
Syrian golden hamster [19] = assay: Toxicity in YFV infected Syrian golden hamster assessed as survival of animals at 32 mg/kg/day, ip bid for 7 days; type: organism-based, Mesocricetus auratus; parameters: route intraperitoneal; details: in vivo, 168 h; in short: as §2
Yellow fever virus [20] = assay: Antiviral activity against YFV Jimenez infected in Syrian golden hamster liver treated 4 hrs before viral challenge assessed as survival at 100 mg/kg/day, ip bid for 8 days; type: functional, organism-based
Yellow fever virus [21] = assay: Antiviral activity against YFV infected in african green monkey CV1 cells assessed as reduction in cytopathic effect after 6 days; type: functional, organism-based; details: CV-1, 144 h
In short: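 Jimenez hamster-adapted YFV at 10 CCID50/well on Vero or CV-1 monolayers; seven drug concentrations added 5–10 min before virus; 37°C for 6 days. CPE scored microscopically, then neutral red uptake (0.34% dye, 2 h, eluted and quantified). EC50 derived; CC50 from uninfected drug-treated cells; SI = CC50/EC50.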

Yellow fever virus [22] = assay: Antiviral activity against YFV Jimenez infected in Syrian golden hamster assessed as survival of animal at 32 mg/kg, ip bid for 7 days; type: functional, organism-based; parameters: dose 32 mg/kg
Yellow fever virus [23] = assay: Antiviral activity against YFV Jimenez infected in Syrian golden hamster assessed as survival of animal at 32 mg/kg, po for 7 days; type: functional, organism-based; parameters: dose 32 mg/kg
Yellow fever virus [24] = assay: Antiviral activity against YFV Jimenez infected in Syrian golden hamster liver assessed as weight change at 100 mg/kg/day, ip bid for 8 days administered after 4 day post-infection; type: functional; details: route intraperitoneal
Yellow fever virus [25] = assay: Antiviral activity against YFV Jimenez infected in Syrian golden hamster assessed as weight change at 32 mg/kg, ip bid for 7 days; type: functional; details: route intraperitoneal
Yellow fever virus [26] = assay: Antiviral activity against YFV Jimenez infected in Syrian golden hamster assessed as serum alanine aminotransferase at 32 mg/kg, ip bid for 7 days; type: functional; details: route intraperitoneal; in short: as §1
Yellow fever virus [27] = assay: Antiviral activity against YFV Jimenez infected in Syrian golden hamster assessed as mean day to death after 21 days post-infection at 100 mg/kg, ip bid for 7 days; type: functional; details: route intraperitoneal

With `NC(=O)c1nccn([C@@H]2O[C@H](CO)[C@@H](O)[C@H]2O)c1=O` the Activity (Yellow fever virus [1]) was greater than 21 days, the Activity (Yellow fever virus [2]) was greater than 21 days and the “Ratio CC50/EC50” value [3] was 207. The Activity (Yellow fever virus [4]) was 80%, the Activity (Yellow fever virus [5]) was 58 IU/L and the Activity (Yellow fever virus [6]) was 174 IU/L. It also gave an Activity (Yellow fever virus [7]) of -6.9 g, an Activity (Syrian golden hamster [8]) of 5.3 g and an Activity (Yellow fever virus [9]) of 108 IU/L. The Activity (Syrian golden hamster [10]) was 8.3 g, the Activity (Yellow fever virus [11]) was “Active” and the Activity (Yellow fever virus [12]) was 7.1 g. For the same molecule, the Activity (Yellow fever virus [13]) was “Active”, the Activity (Yellow fever virus [14]) was 56 IU/L and the Activity (Yellow fever virus [15]) was 7.4 days. For the same molecule, the CC50 [16] was 2900 µM, the Activity (Yellow fever virus [17]) was 205 IU/L and the Activity (Yellow fever virus [18]) was 61 IU/L. The Activity (Syrian golden hamster [19]) was “Non-toxic”, the Activity (Yellow fever virus [20]) was “Active” and the EC50 (Yellow fever virus [21]) was greater than 100 µg/mL. For the same molecule, the Activity (Yellow fever virus [22]) was “Active”, the Activity (Yellow fever virus [23]) was “Active” and the Activity (Yellow fever virus [24]) was -4.7 g. For the same molecule, the Activity (Yellow fever virus [25]) was 5.2 g, the Activity (Yellow fever virus [26]) was 65 IU/L and the Activity (Yellow fever virus [27]) was greater than 21 days.
